High-throughput results (PubChem)
Apaf1 inhib: inhibitors of human Apaf-1 apoptosome | reconstituted apoptosome caspase-3 activity, DEVD-Rh110 fluorescence | hit rate 0.71% among 330,000 | inhibition, % at 20 µM | O14727 | AID 489030; active means inhibition of at least 40% at 20 µM;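 further: plate controls were DMSO wells for no effect and DEVD-CHO caspase inhibitor wells for full effect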
Target sequence (O14727 whole entry, looked up): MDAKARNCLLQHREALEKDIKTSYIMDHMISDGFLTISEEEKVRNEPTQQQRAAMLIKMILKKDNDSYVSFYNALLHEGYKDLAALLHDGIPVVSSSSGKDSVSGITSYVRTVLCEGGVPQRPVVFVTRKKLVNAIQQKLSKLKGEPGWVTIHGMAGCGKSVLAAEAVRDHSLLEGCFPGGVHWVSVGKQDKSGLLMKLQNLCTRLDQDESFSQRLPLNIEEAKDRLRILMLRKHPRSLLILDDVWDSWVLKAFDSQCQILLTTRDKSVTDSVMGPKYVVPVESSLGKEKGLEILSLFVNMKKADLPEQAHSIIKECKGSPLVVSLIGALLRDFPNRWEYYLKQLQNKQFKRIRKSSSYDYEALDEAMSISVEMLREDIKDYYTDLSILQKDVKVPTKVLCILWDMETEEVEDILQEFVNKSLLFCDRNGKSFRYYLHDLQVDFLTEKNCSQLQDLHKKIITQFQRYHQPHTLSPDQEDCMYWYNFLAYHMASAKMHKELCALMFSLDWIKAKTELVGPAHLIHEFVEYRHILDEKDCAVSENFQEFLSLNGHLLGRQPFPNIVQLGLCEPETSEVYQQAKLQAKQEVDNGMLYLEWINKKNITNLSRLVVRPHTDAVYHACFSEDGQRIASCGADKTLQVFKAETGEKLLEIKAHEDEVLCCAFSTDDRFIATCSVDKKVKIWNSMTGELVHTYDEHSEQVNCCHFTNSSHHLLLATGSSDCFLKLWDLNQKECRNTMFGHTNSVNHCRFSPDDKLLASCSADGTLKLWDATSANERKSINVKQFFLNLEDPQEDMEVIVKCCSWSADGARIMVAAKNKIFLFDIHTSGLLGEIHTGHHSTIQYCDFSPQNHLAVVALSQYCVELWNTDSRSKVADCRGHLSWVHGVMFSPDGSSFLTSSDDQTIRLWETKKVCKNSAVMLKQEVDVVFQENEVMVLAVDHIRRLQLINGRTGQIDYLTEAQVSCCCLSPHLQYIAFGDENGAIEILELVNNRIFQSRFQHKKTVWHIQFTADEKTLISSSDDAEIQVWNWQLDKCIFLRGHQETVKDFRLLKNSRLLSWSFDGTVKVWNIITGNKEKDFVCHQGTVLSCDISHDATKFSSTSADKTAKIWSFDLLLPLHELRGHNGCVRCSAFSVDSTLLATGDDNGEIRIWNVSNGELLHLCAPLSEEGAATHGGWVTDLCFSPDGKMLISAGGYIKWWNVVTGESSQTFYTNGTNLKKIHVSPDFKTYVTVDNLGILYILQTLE
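Material: biochemical Apaf-1 apoptosome reconstitution. Medium: Hepes buffer, pH 7.5. Also added: cytochrome c activation, bis-DEVD rhodamine 110 substrate. Timing: 30 min compound preincubation, 50 min activation, room temperature. Measured by: rhodamine 110 fluorescence at Ex 480/Em 540 nm.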
MEKK3 PB1 HTS: raises or lowers MEK5 binding to the human MEKK3 PB1 domain; binding response (% of control), % at 10 µM; Q99759; hit rate 1.4% among 290,000; AID 1529; bead-based flow cytometry, Alexa488-MEK5 binding to MEKK3; actives lie on both sides; 0 = blocked by unlabeled MEK5, 100 = vehicle;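 active means binding response more than 3 SD above or below the average of its plate-row segment, actives on both sides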;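 further: Alexa488 bead fluorescence after subtracting the streptavidin-only scavenger bead signal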
MEKK2wt PB1 HTS: raises or lowers MEK5 binding to wildtype human MEKK2 PB1 domain. bead flow cytometry, Alexa488-MEK5 binding to MEKK2 WT; actives lie on both sides. binding response (% of control), % at 10 µM. hit rate 1.1% among 290,000; in the data active means binding response below about 67% or above about 130%
UBC13 polyUb: human UBC13 polyubiquitination inhibition; inhibition, % at 20 µM; hit rate 0.47% among 330,000; P61088; UBC13 polyubiquitin chain formation, TR-FRET; AID 485273; in the data active means inhibition above about 45%, passing the limit was not always enough
MEKK2mut PB1 HTS: signal of MEK5 binding to mutant human MEKK2 PB1 domain. percent response, % at 10 µM. bead flow cytometry, Alexa488-MEK5 binding to MEKK2 mutant. AID 1530. hit rate 0.35% among 290,000; in the data active means percent response above about 24%, passing the limit was not always enough
MEKK2wt confirm: raises or lowers MEK5 binding to wildtype human MEKK2, retest. bead flow cytometry, Alexa488-MEK5 binding to MEKK2 WT; actives lie on both sides. hit rate 2.4% among 5,900. binding response (% of control), % at 10 µM. shares compounds with MEKK3 PB1 HTS. AID 1892; in the data active means binding response below about 16% or above about 210%; inactive means in between
MEKK2mut confirm: signal of MEK5 binding to mutant human MEKK2, retest; percent response, % at 10 µM; shares compounds with MEKK3 PB1 HTS; hit rate 2% among 5,900; bead flow cytometry, Alexa488-MEK5 binding to MEKK2 mutant; in the data active means percent response mostly above about 71%, no sharp cut-off; inactive means mostly below about 38%;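 further: higher means compound restores mutant binding toward wildtype level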
MEKK3-MEK5 inh: confirmation of inhibitors of MEK5 binding to human MEKK3. bead flow cytometry, Alexa488-MEK5 binding to MEKK3; stronger effect = lower value. shares compounds with MEKK3 PB1 HTS. binding response (% of control), % at 10 µM. hit rate 1.8% among 5,900;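 active means binding response below 72% of control, or above a set upper limit, though filed actives all read lower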;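 further: 100% = DMSO only wells and 0% = binding blocked by excess unlabeled MEK5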
The depositor's hits bear a star; · = no result shown; [ ] = dose if it differs, or a comment. Only some compounds are listed: those with a hit (about 2.9% of all), similar ones and a draw of the others.

SMILES	Apaf1 inhib	MEKK3 PB1 HTS	MEKK2wt PB1 HTS	UBC13 polyUb	MEKK2mut PB1 HTS	MEKK2wt confirm	MEKK2mut confirm	MEKK3-MEK5 inh
CCC1(c2ccccc2)NC(=S)N(c2cccc(C)c2C)N1 (stereo not given)	-6	129*	105	4	1	101	-10	99
CCOc1ccc(CCNC(=O)Cn2cccc2C(=O)c2ccccc2C)cc1OCC	-3	101	96	4	-2	·	·	·
CCN(CC)CCCNC(=O)c1cc2c(-c3ccc(Cl)cc3)nn(C)c2s1	38	122*	218*	39	29*	154	26	104
Cc1ccc(-c2nnnn2-c2ccc(C)cc2)cc1	2	2.0*[inhibitor]	1.0*[inhibitor]	0	-84	105	11	103
COc1cccc(CN2CCN(Cc3ccc(O)cc3)CC2CCO)c1 (stereo not given)	-6	46*[inhibitor]	65	-1	-18	113	16	111
O=C(CN1CCN(c2ccccc2)CC1)Nc1ccc(Oc2ccccc2)cc1	26	2.0*[inhibitor]	1.0*[inhibitor]	1	-15	114	5	108
CCNc1nc(SCCOc2ccc(Cl)cc2Cl)nc(N(C)C)n1	·	109	116	·	0	·	·	·
CN(Cc1ccccc1)CC(O)COc1ccc(CNCCc2ccncc2)cc1 (stereo not given)	-13	100	115	-2	-3	·	·	·
C(=C\c1ccccc1)/C=N/Nc1nncc(-c2ccccc2)n1	-3	131*	109	-28	0	100	-1	100
CC(=O)Nc1nonc1NC(C)=O	-2	2.0*[inhibitor]	3.0*[inhibitor]	-2	-15	100	0	104
O=C1c2ccccc2-c2onc3ccc(NCCCn4ccnc4)c1c23	6	33*[inhibitor]	28*[inhibitor]	-326	-21	42	-15	42*
O=C(Cc1ccc(Cl)cc1)NNC(=O)C1CC=CCC1C(=O)O (stereo not given)	-24	107	105	10	5	·	·	·
O=C(/C(=C(\[O-])c1ccccc1)[n+]1ccc2ccccc2c1)c1ccccc1	·	128*	102	·	4	102	1	104
Cc1[nH]c2ccccc2c1/C=N/Nc1ccccc1[N+](=O)[O-]	29	67*[inhibitor]	92	-107	6	119	9	96
CCOc1ccccc1CN1C(=O)c2ccccc2C1C(=O)NC(C)CC (stereo not given)	5	128*	123	-8	5	97	-7	97
O=C(NNC(=O)c1cccc(C(F)(F)F)c1)c1ccc(-n2cnnn2)cc1	1	·	·	-4	·	·	·	·
COC(=O)N/N=C/c1cn(CCOc2ccccc2)c2ccccc12	1	-1.0*[inhibitor]	-17*[inhibitor]	-5	-38	97	-7	102
Nc1cc2nc[nH]c2cc1N	20	31*[inhibitor]	41*[inhibitor]	-16	-23	76	-18	69*
CCN(CC)C(=O)C(=O)Nc1ccc(F)c(Cl)c1	-11	75*[inhibitor]	88	0	-7	103	-1	102
Cc1nc(N2CCN(c3ccccn3)CC2)c2c(C)c(C(=O)N3CCN(c4cccc(Cl)c4)CC3)sc2n1	36	99	92	40	-7	·	·	·
COCCNC(=O)CN(C(=O)Cn1nnc2ccccc21)c1ccc(C)c(F)c1	1	106	108	2	6	·	·	·
CCC(NS(=O)(=O)c1ccc(C)cc1)C(=O)N1CCOCCOCCOCCOCC1 (stereo not given)	6	96	97	5	-1	·	·	·
COc1ccc(CCCC(=O)NCc2ccccc2)cc1C	-6	93	94	-1	-2	·	·	·
COc1ccc(/C=N/n2cncn2)cc1Cn1nc(C)c([N+](=O)[O-])c1C	-13	106	111	2	12	·	·	·
Cn1nccc1C(=O)NC1CCN(Cc2ccccc2)CC1	3	97	102	4	3	·	·	·
SMILES	Apaf1 inhib	MEKK3 PB1 HTS	MEKK2wt PB1 HTS	UBC13 polyUb	MEKK2mut PB1 HTS	MEKK2wt confirm	MEKK2mut confirm	MEKK3-MEK5 inh
CC(Oc1ccccc1)C(=O)Nc1cccc([N+](=O)[O-])c1 (stereo not given)	-6	95	91	7	-7	·	·	·
CCOC(=O)c1sc2nc(C(C)C)c3c(c2c1N)CC(C)(C)OC3	12	101	104	14	6	·	·	·
Cc1cc(C)nc(NC(=O)/C=C/c2ccccc2Cl)n1	6	101	98	0	2	·	·	·
Cc1ccc(NC(=O)CN(C)S(=O)(=O)c2cccs2)c(Br)c1	4	102	96	9	1	·	·	·
O=C(Nc1ccc(F)cc1)c1ccc(CSc2ccccc2)o1	21	145*	107	-1	0	106	2	105
OCCNCc1cccc(Br)c1	0	100	99	1	1	·	·	·
COc1cc(C(=O)NCC(=O)NC(C)c2ccc(-n3ccnc3)cc2)cc(OC)c1OC (stereo not given)	-4	·	·	-1	·	·	·	·
Cc1ccc(OCCC(=O)Nc2ccc(F)c(Cl)c2)cc1	2	117	223*	-4	31	103	14	102
O=C(NCc1ccco1)NC12CC3CC(CC(C3)C1)C2	15	81*[inhibitor]	91	-2	-13	98	0	97
CN(c1ccccc1)S(=O)(=O)c1cccc(NC(=O)Nc2ccc(Cl)cc2C#N)c1	6	94	95	14	-2	·	·	·
CCOC(=O)c1ccc(NC(=S)Nc2ccccc2)cc1	5	64*[inhibitor]	93	1	1	97	-1	101
CCC(C)N=C1SCC(C)(/C=N/O)S1 (stereo not given)	4	128*	135*	-4	6	91	-5	95
Clc1ccc(-c2nnc(CCc3ccccc3)o2)c(Cl)c1	12	55*[inhibitor]	62	-1	-12	102	-4	99
CC(NC(=O)Nc1ccc(F)cc1)C(c1cccs1)N1CCCC1 (stereo not given)	-11	142*	117	-11	1	109	3	105
COc1ccc(NC(=O)Cc2c(F)cccc2Cl)c(OC)c1	-3	1.0*[inhibitor]	3.0*[inhibitor]	-3	-8	102	-1	100
CCNC(=O)CC1C(=O)N(CC)C(=S)N1NC(=O)c1ccccc1 (stereo not given)	-22	90	96	6	-4	·	·	·
Cc1cc(=O)[nH]c2sc(C(=O)N3c4ccccc4CC3C)c(N)c12 (stereo not given)	1	·	·	-4	·	·	·	·
O=C(NNC(=O)c1nn(-c2ccc(F)cc2)ccc1=O)Nc1cccc(Cl)c1	-15	100	102	10	2	·	·	·
CCCN(CCC)CC(O)Cn1cc(/C=C/C(=O)c2cccs2)c2ccccc21 (stereo not given)	·	98	122	·	0	·	·	·
